Test results: PubChem BioAssay AID588818 (Broad Institute, 2011)

system: ldlA[mSR-BI] cells, [3H]cholesterol efflux to HDL; assay: effect on free cholesterol efflux to HDL, late-stage follow-up, mechanism study for SR-BI HDL uptake inhibitor project, ldlA[mSR-BI] cells, powder samples (AID 588818); conditions: at 1 µM; stronger effect = lower value
Procedure, shortened: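 Material: ldlA[mSR-BI] cells carrying a [3H]cholesterol label; times: 1 h compound pretreatment, 2 h HDL efflux; signal: liquid scintillation counting of [3H]cholesterol in medium and cells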

Row | SMILES | cholesterol efflux relative to neutral control
1 | CCC(=O)N1CCc2cc(-c3csc(NC(=O)c4ccco4)n3)ccc21 | 11.5%
2 | O=C(Nc1ccc(-c2nc3cc(NC(=O)c4ccccc4[N+](=O)[O-])ccc3o2)cc1)c1ccccc1[N+](=O)[O-] | 5.29%
3 | O=C(Nc1ccc(-c2nc3cc(NC(=O)c4ccc(NC(=O)c5cccc6ccccc56)cc4)ccc3[nH]2)cc1)c1ccc(NC(=O)c2cccc3ccccc23)cc1 | 10.3%
4 | CCOC(=O)N1CCC(NC(=O)c2ccc3c(c2)N(Cc2ccc(F)cc2)CCS3)CC1 | 14.1%
5 | COc1ccc(-c2nnn(CC(=O)N(C3CCCCC3)C(C)C(=O)NC3CCCC3)n2)cc1OC (stereo not given) | 13.1%
